We go through one molecule from article PMC3581696 (The Journal of General Physiology, 2013).

Numbering of substitutions follows the chain as printed. Where “and” joins values, the source holds several entries; their conditions need not be identical. Identical values can stand only once.

For series [1], the target named is T1, mEAG1 Δ2–173 channels (Mus musculus, UniProt Q60603).
T1 sequence (Q60603 with tags, fused parts or gaps): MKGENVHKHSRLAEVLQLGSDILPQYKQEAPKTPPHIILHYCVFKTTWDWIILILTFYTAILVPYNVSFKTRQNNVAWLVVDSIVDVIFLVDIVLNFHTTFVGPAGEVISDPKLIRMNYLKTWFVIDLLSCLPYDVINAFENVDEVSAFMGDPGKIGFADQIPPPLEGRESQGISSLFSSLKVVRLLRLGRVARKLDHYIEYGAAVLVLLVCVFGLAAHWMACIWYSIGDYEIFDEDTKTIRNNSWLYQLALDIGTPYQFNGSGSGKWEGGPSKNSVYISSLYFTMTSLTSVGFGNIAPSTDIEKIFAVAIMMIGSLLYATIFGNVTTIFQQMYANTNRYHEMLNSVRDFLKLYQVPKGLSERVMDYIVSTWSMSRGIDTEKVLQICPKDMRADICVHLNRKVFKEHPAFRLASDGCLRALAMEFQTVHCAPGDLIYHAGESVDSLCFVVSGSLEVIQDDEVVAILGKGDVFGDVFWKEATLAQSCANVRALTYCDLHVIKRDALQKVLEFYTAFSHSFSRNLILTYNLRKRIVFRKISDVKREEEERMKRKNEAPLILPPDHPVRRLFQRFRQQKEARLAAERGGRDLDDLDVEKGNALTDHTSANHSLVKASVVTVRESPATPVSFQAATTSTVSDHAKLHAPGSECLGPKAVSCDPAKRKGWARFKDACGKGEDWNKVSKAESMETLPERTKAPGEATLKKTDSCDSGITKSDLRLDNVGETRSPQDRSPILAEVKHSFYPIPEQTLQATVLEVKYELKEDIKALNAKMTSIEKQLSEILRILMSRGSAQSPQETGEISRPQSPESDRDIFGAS
As to the kind of experiment: Inside-out patch-clamp of amino-terminal deletion mutant channels. It counts as cell-based. The essentials:
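Δ2–173 mEAG1 was expressed in Xenopus oocytes and recorded in inside-out patches in symmetric 130 mM KCl/HEPES/EDTA, pH 7.2, held at −100 mV. Steps of 3 s from −100 to +100 mV (20-mV increments) returned to −100 mV for 1 s, with 0 or 30 µM flavonoid. Conductance–voltage data were fit with a product of two Boltzmann functions, with inactivation parameters and activation slope held fixed. The −100 mV tail after a step to −40 mV was fit with a single exponential.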
(Patch clamp records ionic current or voltage across a cell membrane.)

Series [2] is described as follows: Solubility limit in recording / aqueous solutions. It counts as physicochemical. Particulars: recording solutions, aqueous buffer.
Series [3] has as its target T2, wild-type CNBHD from mEAG1 (Mus musculus, UniProt Q60603).
T2 sequence (Q60603 552-724): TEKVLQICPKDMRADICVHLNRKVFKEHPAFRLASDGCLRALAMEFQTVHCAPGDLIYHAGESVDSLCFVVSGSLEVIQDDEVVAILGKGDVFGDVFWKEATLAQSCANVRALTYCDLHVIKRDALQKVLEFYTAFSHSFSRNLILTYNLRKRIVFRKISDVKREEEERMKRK
The experiment in a line: Fisetin fluorescence anisotropy binding assay, wild-type CNBHD. As to conditions: Kd (apparent affinity), 5 µM fisetin, fit with Eq. 7. (In general: Fluorescence polarisation rises when a labelled molecule tumbles more slowly, as on binding a larger partner.)

The target in series [4] is T3, mEAG1 Δ821–989 channels (Mus musculus, UniProt Q60603).
T3 sequence (Q60603 1-820): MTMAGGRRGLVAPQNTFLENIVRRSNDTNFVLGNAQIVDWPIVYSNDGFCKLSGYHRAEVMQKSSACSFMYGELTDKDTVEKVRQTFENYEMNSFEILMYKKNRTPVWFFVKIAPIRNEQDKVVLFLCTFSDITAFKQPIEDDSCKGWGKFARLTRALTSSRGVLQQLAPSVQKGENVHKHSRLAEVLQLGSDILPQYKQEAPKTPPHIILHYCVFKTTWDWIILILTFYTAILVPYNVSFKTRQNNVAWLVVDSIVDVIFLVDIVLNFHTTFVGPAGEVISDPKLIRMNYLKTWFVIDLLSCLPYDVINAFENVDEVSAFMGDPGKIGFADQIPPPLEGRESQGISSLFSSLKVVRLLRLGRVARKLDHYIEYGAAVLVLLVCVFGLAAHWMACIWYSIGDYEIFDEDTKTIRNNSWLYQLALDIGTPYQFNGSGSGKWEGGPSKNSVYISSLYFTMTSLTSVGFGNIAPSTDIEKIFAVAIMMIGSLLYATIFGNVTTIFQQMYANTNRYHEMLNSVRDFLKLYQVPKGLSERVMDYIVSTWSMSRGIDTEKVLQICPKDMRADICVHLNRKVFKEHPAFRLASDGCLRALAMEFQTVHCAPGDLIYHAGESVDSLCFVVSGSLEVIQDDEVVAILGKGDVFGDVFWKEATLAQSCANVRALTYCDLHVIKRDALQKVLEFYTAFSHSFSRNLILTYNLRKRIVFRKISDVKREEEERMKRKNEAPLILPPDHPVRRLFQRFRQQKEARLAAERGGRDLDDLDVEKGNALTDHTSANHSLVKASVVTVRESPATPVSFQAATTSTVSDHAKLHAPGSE
As to the kind of experiment: Inside-out patch-clamp of post-CNBHD deletion mutant channels. It counts as cell-based. Particulars: with 30 µM fisetin. The essentials:
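mEAG1 mutant cRNA was injected into defolliculated Xenopus oocytes, and the vitelline membrane was removed. Inside-out patches were bathed in symmetric 130 mM KCl, 10 mM HEPES, 0.2 mM EDTA, pH 7.2, holding at −100 mV. Steps of 0.1 s from −140 to +50 mV (10-mV increments) were followed by −120 mV tails, without or with 30 µM flavonoid. Peak tails were normalized and Boltzmann-fitted. Deactivation time constant came from single-exponential fits of the −120 mV tail after +50 mV; two-tailed t test.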

Series [5] concerns the target T4, purified C-linker/CNBHD of mEAG1 channels (Mus musculus, UniProt Q60603).
T4 sequence (Q60603 505-702): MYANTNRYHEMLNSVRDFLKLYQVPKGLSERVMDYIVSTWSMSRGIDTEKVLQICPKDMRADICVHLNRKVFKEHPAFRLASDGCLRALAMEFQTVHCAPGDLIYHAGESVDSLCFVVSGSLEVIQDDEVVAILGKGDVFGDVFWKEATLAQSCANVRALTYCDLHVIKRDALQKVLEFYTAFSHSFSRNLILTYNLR
The experiment in a line: Tryptophan-to-flavonoid FRET binding assay. As to conditions: 100 µM flavonoid; 4 µM protein.

Series [6] has as its target T5, Y699A mutant CNBHD from mEAG1 (Mus musculus, UniProt Q60603, Y699A).
T5 sequence (Q60603 552-724 Y699A): T2 sequence (Q60603 552-724) with Y148A
The experiment in a line: Fisetin fluorescence anisotropy binding assay, Y699A CNBHD. Particulars: Kd (apparent affinity), 5 µM fisetin, fit with Eq. 7.

A word on the solubility: it is the dissolved amount per volume that the medium holds.

With `O=c1c(O)c(-c2ccc(O)c(O)c2)oc2cc(O)ccc12` [Fisetin, 2-(3,4-dihydroxyphenyl)-3,7-dihydroxychromen-4-one], the “increase of peak conductance after a step to −40 mV” value in series [1] (30 µM fisetin, average) is reported as 1.7 fold. In series [1] (with 30 µM fisetin, after a step to −40 mV, 117 ± 1 ms without, n = 3), the “time constant of deactivation” value amounted to 375 ± 36 ms. For the same molecule, the “time constant of deactivation (tail currents of Fig. 5 C)” value in series [1] (with 30 µM fisetin, tail at −100 mV after step to −40 mV, 116 ms without) came out at 239 ms. In series [2], this molecule yielded a solubility of at most 150 µM. In addition, the Kd was 111 µM and ≥ 111 µM in series [3]; 30 µM and ≥ 30 µM in series [6]. Moreover, the “rate (time constant) of deactivation” value in series [4] (at −120 mV, 3.4 ± 0.7 ms without, n = 4) worked out at 6.7 ± 2.2 ms. For the same molecule, in series [4] (tail at −120 mV after step to +50 mV, 5.2 ms without), the “time constant of deactivation (tail currents of Fig. 5 F)” value is recorded as 13.4 ms. Also, in series [4] (−31.9 mV without, Fig. 5 E), the “V1/2 (Boltzmann fit of the averaged conductance–voltage relationship)” value was −50.6 mV. In addition, in series [4] (−36.4 ± 2.5 mV without, n = 4), the “V1/2 of the conductance–voltage relationship” value is −51.1 ± 6.0 mV. In addition, the “decrease of peak fluorescence intensity of the C-linker/CNBHD at 341 nm” value in series [5] amounted to 27%.
